Experimental data from ChEMBL document CHEMBL2396592, “Discovery of Dap-3 polymyxin analogues for the treatment of multidrug-resistant Gram-negative nosocomial infections” (J Med Chem, 2013).
Converted amounts (≈) assume the structure as drawn.

Tests used:
[1] = Plasma protein binding in ICR mouse neutropenic infection model; type: ADME, cell-free; settings: read-out: PPB (converted)
Klebsiella pneumoniae = assay: Antibacterial activity against polymyxin-sensitive ESBL-positive Klebsiella pneumoniae clinical isolate 3700 assessed as growth inhibition by broth microdilution method; type: functional
Acinetobacter baumannii [2] = assay: Antibacterial activity against polymyxin-resistant Acinetobacter baumannii clinical isolate 1649 assessed as growth inhibition by broth microdilution method; type: functional
Mus musculus = assay: fAUC in ICR mouse neutropenic infection model at 12.5 to 75 mg/kg, sc; type: ADME, organism-based; set-up: dose 12.5-75 mg/kg, route subcutaneous; settings: in vivo
Method in brief: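 Infected neutropenic female ICR mice (~25 g; cyclophosphamide 150 and 100 mg/kg IP at 4 and 1 days before inoculation) received single SC doses of 12.5–75 mg/kg. Six mice per time point were sampled by cardiac puncture at eight times over 12 h, and plasma was assayed by LC-MS.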

Pseudomonas aeruginosa [3] = assay: Antibacterial activity against polymyxin-resistant Pseudomonas aeruginosa clinical isolates assessed as growth inhibition by broth microdilution method
Escherichia coli = assay: Antibacterial activity against polymyxin-sensitive Escherichia coli isolate 1 assessed as growth inhibition by broth microdilution method; type: functional
Rattus norvegicus [4] = assay: fAUC in Wistar Han rat at 4 mg/kg, iv bid administered as bolus dose for 7 days measured at 1 to 7 days; type: ADME, organism-based; set-up: dose 4 mg/kg, route intravenous; settings: in vivo
Canis familiaris [5] = assay: Nephrotoxicity in beagle dog assessed as incidence of necrotic kidney lesions at 5 to 20 mg/kg, iv bid administered as bolus dose for 7 days measured at 1 to 7 days by microscopic analysis; type: toxicity, organism-based, Canis lupus familiaris; set-up: route intravenous; settings: in vivo
Method in brief: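 Male and female Beagle dogs, 5–11 kg, received IV bolus twice daily (≥6 h apart) for 7 days at 0 (0.9% saline), 5, 11 or 20 mg/kg/day. Necropsy was the day after the last dose. Kidney proximal tubules were examined microscopically for degeneration/regeneration and graded in severity. Incidence is given as animals with lesions over animals tested.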

Acinetobacter baumannii [6] = assay: Bactericidal activity against polymyxin-resistant Acinetobacter baumannii clinical isolate 1649; type: functional
[7] = Ratio of fAUC in ICR mouse neutropenic infection model to MIC for Pseudomonas aeruginosa assessed during measurement of exposure index required for 80%; type: functional
Canis familiaris [8] = assay: Ratio of compound fAUC in beagle dog at 11 mg/kg, iv bid for 7 days to polymyxin B fAUC in beagle dog at 6 mg/kg, iv bid for 7 days; type: ADME, organism-based, Canis lupus familiaris; settings: in vivo, 168 h
[9] = Ratio of fAUC in ICR mouse neutropenic infection model to MIC for Pseudomonas aeruginosa assessed during measurement of 1 log decrease parameter; type: functional
[10] = Cytotoxicity against human RPTEC after 24 hrs by LDH assay; type: cell-based; settings: RPTEC cells, read-out: TC50
Method in brief: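 Primary human renal proximal tubule epithelial cells in REGM (EGF, hydrocortisone, epinephrine, insulin, T3, transferrin, gentamycin/amphotericin-B, FBS). After 72 h of growth at 37 °C, 5% CO2, cells were exposed for 24 h to aqueous compound at 100, 67, 44, 30, 20 and 13 μM. LDH release into the supernatant was measured by kit and TC50 (μM) derived, with PMB and PMBN as controls.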

Canis familiaris [11] = assay: fAUC in beagle dog at 5 mg/kg, iv bid administered as bolus dose for 7 days measured at 1 to 7 days; type: ADME, organism-based, Canis lupus familiaris; set-up: dose 5 mg/kg, route intravenous; settings: in vivo
Canis familiaris [12] = assay: fAUC in beagle dog at 11 mg/kg, iv bid administered as bolus dose for 7 days measured at 1 to 7 days; type: ADME, organism-based, Canis lupus familiaris; set-up: dose 11 mg/kg, route intravenous; settings: in vivo
Pseudomonas aeruginosa [13] = assay: Bactericidal activity against polymyxin-resistant Pseudomonas aeruginosa clinical isolate 1646; type: functional
Method in brief: (§1)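 Test strain PA-1646 is a P. aeruginosa isolate with a mutated PmrAB two-component system. The system is constitutively active, so the modified lipid A moiety is constantly expressed on the cell surface, giving a polymyxin-resistant phenotype.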

Canis familiaris [14] = assay: fAUC in beagle dog at 20 mg/kg, iv bid administered as bolus dose for 7 days measured at 1 to 7 days; type: ADME, organism-based, Canis lupus familiaris; set-up: dose 20 mg/kg, route intravenous; settings: in vivo
Rattus norvegicus [15] = assay: Nephrotoxicity in Wistar Han rat assessed as incidence of necrotic kidney lesions at 4 to 8 mg/kg, iv bid administered as bolus dose for 7 days measured at 1 to 7 days by microscopic analysis; type: toxicity, organism-based; set-up: route intravenous; settings: in vivo
Method in brief: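 Male Wistar Han IGS rats, 6–9 weeks old, received IV bolus twice daily (≥6 h apart) for 7 days at 0 (0.9% saline), 4 or 8 mg/kg/day. Necropsy was the day after the last dose. Kidneys were weighed and examined microscopically for proximal tubule epithelial degeneration/regeneration, graded minimal to severe. Incidence is given as animals with lesions over animals tested.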

Rattus norvegicus [16] = assay: fAUC in Wistar Han rat at 8 mg/kg, iv bid administered as bolus dose for 7 days measured at 1 to 7 days; type: ADME, organism-based; set-up: dose 8 mg/kg, route intravenous; settings: in vivo
Acinetobacter baumannii [17] = assay: Antibacterial activity against polymyxin-sensitive Acinetobacter baumannii clinical isolate 3167 assessed as growth inhibition by broth microdilution method; type: functional
[18] = Fraction unbound in Wistar Han rat plasma; type: ADME, cell-free
[19] = Fraction unbound in beagle dog plasma; type: ADME, cell-free, Canis lupus familiaris
Pseudomonas aeruginosa [20] = assay: Antibacterial activity against polymyxin-resistant Pseudomonas aeruginosa clinical isolate 1646 assessed as growth inhibition by broth microdilution method; type: functional; method in brief: as §1
[21] = Ratio of fAUC in ICR mouse neutropenic infection model to MIC for Pseudomonas aeruginosa assessed during measurement of statis parameter; type: functional
Pseudomonas aeruginosa [22] = assay: Antibacterial activity against polymyxin-sensitive Pseudomonas aeruginosa 1401 assessed as growth inhibition by broth microdilution method; type: functional
Method in brief: (§2)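 CLSI broth microdilution MIC against P. aeruginosa 1401 (PA01) and 1402 (UC12120), the two strains used in the mouse thigh model.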

[23] = Ratio of fAUC in ICR mouse neutropenic infection model to MIC for Pseudomonas aeruginosa assessed during measurement of 50% of maximal efficacy; type: functional
Pseudomonas aeruginosa [24] = assay: Antibacterial activity against Pseudomonas aeruginosa 1402 assessed as growth inhibition by broth microdilution method; type: functional; method in brief: as §2

SMILES: CC(C)C[C@@H]1NC(=O)[C@@H](Cc2ccccc2)NC(=O)[C@H](CCN)NC(=O)[C@@H](NC(=O)[C@H](CN)NC(=O)[C@@H](NC(=O)[C@H](CCN)NC(=O)c2ccc(=O)n(-c3ccccc3)c2)[C@@H](C)O)CCNC(=O)[C@H]([C@@H](C)O)NC(=O)[C@H](CCN)NC(=O)[C@H](CCN)NC1=O
- fraction unbound [1]: 0.54
- MIC50 (Klebsiella pneumoniae): 0.5 µg/mL
- MIC90 (Klebsiella pneumoniae): 1 µg/mL
- MIC50 (Acinetobacter baumannii [2]): 4 µg/mL
- MIC90 (Acinetobacter baumannii [2]): 16 µg/mL
- fAUC (Mus musculus): 7200 ng·h/mL
- MIC90 (Pseudomonas aeruginosa [3]): 8 µg/mL
- MIC50 (Escherichia coli): 1 µg/mL
- MIC90 (Escherichia coli): 2 µg/mL
- fAUC (Rattus norvegicus [4]): 13000 ng·h/mL
- Activity (Canis familiaris [5]): Toxic
- MBC (Acinetobacter baumannii [6]): 2 µg/mL (≈ 1.6 µM)
- fAUC/MIC [7]: 157.55
- fAUC ratio (Canis familiaris [8]): 1.5
- fAUC/MIC [9]: 109.63
- CC50 at 24 h [10]: > 100 µM
- fAUC (Canis familiaris [11]): 20000 ng·h/mL
- fAUC (Canis familiaris [12]): 64000 ng·h/mL
- MBC (Pseudomonas aeruginosa [13]): 8 µg/mL (≈ 6.42 µM)
- fAUC (Canis familiaris [14]): 114000 ng·h/mL
- Activity (Rattus norvegicus [15]): Non-toxic
- fAUC (Rattus norvegicus [16]): 29000 ng·h/mL
- MIC50 (Acinetobacter baumannii [17]): 2 µg/mL
- MIC90 (Acinetobacter baumannii [17]): 2 µg/mL
- fraction unbound [18]: 0.81
- fraction unbound [19]: 0.58
- MIC (Pseudomonas aeruginosa [20]): 4 µg/mL
- MIC50 (Pseudomonas aeruginosa [20]): 2 µg/mL
- fAUC/MIC [21]: 85.26
- MIC50 (Pseudomonas aeruginosa [22]): 1 µg/mL
- MIC90 (Pseudomonas aeruginosa [22]): 2 µg/mL
- fAUC/MIC [23]: 87.92
- MIC (Pseudomonas aeruginosa [24]): 0.5 µg/mL
